Assay outcomes: PubChem, several laboratories
Most compounds without a hit are left out; they make up all but 7.4% or so of the library.
M1 antag: M1 muscarinic receptor (rat) antagonism; P08482; CHO-M1 cells, Fluo-4 calcium, ACh EC80 antagonist mode; stronger effect = lower value; B-score at 10 µM; 64,000 compounds, 3.4% hits; AID 628;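 active = calcium fluorescence response, raw or row-and-column corrected B-score, differing from the plate sample mean either way at a set confidence level, mostly lower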
S1P1 ag-PAM: activates or potentiates agonism at human S1P1 receptor. S1P1 CRE-bla cells, forskolin, beta-lactamase FRET, potentiator mode; S1P1 agonist co-added at EC20, 2 nM; 100% = saturating reference agonist, 0% = basal. activation, % at 9.5 µM. 56,000 compounds, 0.57% hits. AID 449;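 active = activation above a cutoff set at the mean activation of all tested compounds plus 3 SD, cut at about 54% in these data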;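 note: forskolin at 4 µM as EC80 and the EC20 agonist is SEW2871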
M1 ag: M1 muscarinic receptor agonism; 64,000 compounds, 3% hits; CHO-M1 cells, Fluo-4 calcium fluorescence, agonist mode; stronger effect = higher value; B-score at 10 µM;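 active = fluorescence rise, raw or as B-score row- and column-corrected plate score, outside the 99.7% band of its plate's samples, either direction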
Jurkat viability: cytotoxicity toward Jurkat cells; inhibition, % at 4 µM; 56,000 compounds, 1.2% hits; Jurkat E6.1 viability, ATP luminescence, 48 h;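 active = inhibition above the mean inhibition of all tested compounds plus 3 SD, cut at about 28% in these data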
JNK3 blocker: blocks human JNK3 kinase activity; P53779; purified JNK3 kinase activity, HTS; inhibition, % at 8 µM; 60,000 compounds, 0.61% hits; AID 746; in the data active = inhibition above about 17%
S1P3 agonist: agonists of human S1P3 receptor. Q99500. S1P3 NFAT-BLA reporter cells, agonism, FRET ratio; relative to 1 µM S1P, basal subtracted. activation, % at 4.5 µM. 60,000 compounds, 0.1% hits;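 active = activation above the screen-wide mean plus 3 SD, cut at about 4.5% in these data, passing the limit was not always enough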
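Measure – % activation relative to 1 µM S1P (100%), per plate · System – stable CHO line with human S1P3, Gα16, NFAT-BLA reporter · Timing – cells plated overnight, compound 4 h 37 °C, substrate 2 h RT · Technique – fluorescent BLA substrate, ex 405 nm, em 460/535 nm ratio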
M1 agonist conf: confirmation of rat M1 muscarinic receptor agonists; AID 1488; shares compounds with M1 ag; 1,700 compounds, 19% hits; fluorescence change (max-min) at 10 µM; CHO-M1 cells, Fluo-4 calcium fluorescence, agonist mode; actives lie on both sides;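 active = fluorescence change differs from the solvent-only DMSO control mean at a set confidence level in both duplicate runs; inconclusive = differs from solvent-only control mean in just one of two runs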;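 note: an EC20 dose of acetylcholine follows compound addition during the same imaging run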
M4 ag counter: counter-screen for M1 agonists: activity at rat M4 receptor; shares compounds with M1 ag; CHO M4/Gqi5 cells, Fluo-4 calcium fluorescence, agonist mode; actives lie on both sides; fluorescence change (max-min) at 10 µM; 1,700 compounds, 9% hits; AID 1741;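 active = fluorescence change differing from the plate's solvent-only control wells at 99.7% confidence in both duplicates, whether higher or lower; inconclusive = differs from solvent controls in only one of two duplicates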
Target sequence (P08485 whole entry, looked up): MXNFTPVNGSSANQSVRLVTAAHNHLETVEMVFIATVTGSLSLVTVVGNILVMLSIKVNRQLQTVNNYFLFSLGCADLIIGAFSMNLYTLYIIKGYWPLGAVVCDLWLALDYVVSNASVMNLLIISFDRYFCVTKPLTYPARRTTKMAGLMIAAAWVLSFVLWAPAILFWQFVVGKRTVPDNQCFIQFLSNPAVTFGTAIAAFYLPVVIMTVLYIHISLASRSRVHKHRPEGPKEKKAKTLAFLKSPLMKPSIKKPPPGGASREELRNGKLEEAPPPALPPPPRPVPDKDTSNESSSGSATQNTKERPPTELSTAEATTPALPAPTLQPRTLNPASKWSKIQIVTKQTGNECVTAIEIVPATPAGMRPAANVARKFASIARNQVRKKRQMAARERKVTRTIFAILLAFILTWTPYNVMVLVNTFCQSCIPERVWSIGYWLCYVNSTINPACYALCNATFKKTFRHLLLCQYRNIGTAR
Large screens that a line does not name were inactive (follow-up assays come after a bar, where shown).

CCOC(=O)/C(C#N)=C1\Nc2ccccc2N=C1N(CC(C)C)CC(C)C	M1 ag 8.1 (no result: Jurkat viability) | M1 agonist conf inconclusive | M4 ag counter inactive
COc1cc(NC(=O)c2cccc3c2C(=O)N(Cc2cccnc2)C3)cc(OC)c1OC	M1 ag 3.21 | M1 agonist conf inactive | M4 ag counter inactive
CCOC(=O)C(NS(=O)(=O)c1ccc(Br)cc1)C(C)C (stereo not drawn)	none (no result: S1P1 ag-PAM, Jurkat viability, JNK3 blocker, S1P3 agonist)
CCn1c(=N)n(CCO)c2ccccc21	none
O=C(c1ccco1)N1CCN(c2ncnc3c2[nH]c2ccc(Br)cc23)CC1	none
COc1ccc(C2=CC(c3ccc(C)cc3)n3nnnc3N2)cc1 (stereo not drawn)	M1 ag 9.6 (no result: Jurkat viability) | M1 agonist conf inactive | M4 ag counter inactive
Cc1ccc2c(COn3nnc4ccc(S(=O)(=O)N(C)C)cc43)cc(=O)oc2c1C	M1 ag 21 | M1 agonist conf inactive | M4 ag counter inactive
COc1ccc(-c2cc(C(F)(F)F)n3ncc(C(=O)NCc4ccco4)c3n2)cc1	M1 ag 2.9 | M1 agonist conf inactive | M4 ag counter inactive
O=C(C1COc2ccccc2O1)N1CCc2ccccc21 (stereo not drawn)	none
CCOC(=O)CCc1c(C)c2ccc(OCc3nn[nH]n3)cc2oc1=O	none (no result: M1 antag, M1 ag)
C=CCOC(=O)C(C#N)c1nc2ccccc2nc1N1CCN(c2ccccc2OCC)CC1 (stereo not drawn)	none (no result: Jurkat viability)
CC(=O)C1=C(O)C(=O)N(CC(=O)O)C1c1ccccc1Cl (stereo not drawn)	none
O=C(Nc1cccc(-c2nc3ccccc3[nH]2)c1)c1cccc(NC(=O)c2ccco2)c1	M1 ag 5.1, JNK3 blocker 19 | M1 agonist conf inactive | M4 ag counter inactive
CCCCN(CCCC)C(=O)CSc1nnc(-c2cc(OC)c(OC)c(OC)c2)o1	M1 ag 4.4 | M1 agonist conf inconclusive | M4 ag counter inconclusive
CCc1c(C)nc2ncnn2c1NCCc1ccc(OC)cc1	M1 antag -2.8, S1P1 ag-PAM 55, M1 ag 4.8, Jurkat viability 93 | M1 agonist conf inactive | M4 ag counter inconclusive
COc1cccc(C2C=C(c3cccs3)Nc3ncnn32)c1OC (stereo not drawn)	M1 ag 8.1 | M1 agonist conf inactive | M4 ag counter inactive
COc1ccc(F)cc1CN1CCN(c2cc(C)nc3c4c(C)cc(C)nc4nn23)CC1	M1 ag 3.5 | M1 agonist conf inconclusive | M4 ag counter inactive
CCOC(=O)C1=C(C)OC(N)=C(C#N)C1C1CCCCC1 (stereo not drawn)	none
Cc1nccn1CC(=O)O	none
COc1ccc(OC)c2[nH]c(=O)c(CCNC(=O)C3CCCCC3)cc12	none
CCn1c(SCC(=O)Nc2cccc(NC(C)=O)c2)nnc1C(C)C	none (no result: S1P1 ag-PAM, Jurkat viability, JNK3 blocker, S1P3 agonist)
CCN(CC)CCCNC(=O)CC1Oc2ccc(C)cc2NC1=O (stereo not drawn)	none
CCC(C)(C)n1nnnc1CN(Cc1cc2cc(OC)c(OC)cc2[nH]c1=O)C1CCCC1	none
Cc1cc(=O)oc2ccc(OCC(=O)N(Cc3ccc(F)cc3)Cc3ccco3)cc12	M1 antag -2.4, M1 ag 6.4 | M1 agonist conf inconclusive | M4 ag counter inactive
Cc1c(NC(=O)c2cccc(F)c2)c(=O)n(-c2ccccc2)n1C	M1 antag -6.5, M1 ag 8.9 | M1 agonist conf inactive | M4 ag counter inconclusive
CCOC(=O)c1oc2cccc(O)c2c1CN(Cc1ccccc1)C(C)=O	M1 ag 2.6 | M1 agonist conf inconclusive | M4 ag counter inactive
Cc1ccc(N2C(=O)c3cccc4c(N5CCN(C)CC5)ccc(c34)C2=O)c2cccnc12	M1 antag -3.1, M1 ag 405 | M1 agonist conf 956 | M4 ag counter 1220
CCOC(=O)C(CC)n1cnc2c(nnn2-c2ccc(OC)cc2)c1=O (stereo not drawn)	none
C=CCn1c(/N=C/c2ccc(N(C)C)cc2)nc2ccccc21	M1 ag 15 | M1 agonist conf 118 | M4 ag counter inactive
Cc1ccc(CNC(=O)c2cc3c(=O)n4ccccc4nc3n(Cc3ccco3)c2=N)cc1	M1 ag 4.8 (no result: Jurkat viability) | M1 agonist conf 198 | M4 ag counter inactive
CCN(CC)c1ccc(-c2nn3c(-c4cccnc4)nnc3s2)cc1	M1 antag -6.2, M1 ag 8.6 (no result: Jurkat viability) | M1 agonist conf inactive | M4 ag counter inactive
Oc1ccccc1C1Nc2cccc3cccc(c23)N1	M1 ag 2.7 | M1 agonist conf inconclusive | M4 ag counter inactive
COc1cc(NC(=O)c2ccco2)c(OC)cc1NC(=O)CSc1nnc(-c2cccs2)n1C	M1 ag 6.19 | M1 agonist conf -32.5 | M4 ag counter inconclusive
Cc1ccc(C)c2[nH]c(=O)c(CN(Cc3ccco3)C(=O)Nc3ccccc3)cc12	M1 ag 5.2 | M1 agonist conf inactive | M4 ag counter inactive
CCOC(=O)C1=C(O)CSC1=Nc1ccc(Cl)cc1	M1 ag 3.8 | M1 agonist conf inconclusive | M4 ag counter inconclusive
Cc1ccc(S(=O)(=O)c2cc3c(=O)n4ccccc4nc3n(Cc3ccco3)c2=N)cc1	M1 ag -2.4 (no result: S1P1 ag-PAM, Jurkat viability, JNK3 blocker, S1P3 agonist) | M1 agonist conf inactive | M4 ag counter inactive
CC(C)Cn1c2c(c(O)c(C(=O)Nc3ncccc3O)c1=O)CCCC2	none
CCC1CCCCN1CCCn1c(=S)[nH]c2ccccc2c1=O (stereo not drawn)	none (no result: S1P1 ag-PAM, Jurkat viability, JNK3 blocker, S1P3 agonist)
COc1ccccc1OCC(=O)c1[nH]c(C)c(C(C)=O)c1C	M1 ag 8.6 | M1 agonist conf inactive | M4 ag counter inactive
O=C1OCc2cc(NC(=O)C3CCCO3)ccc21 (stereo not drawn)	none
Cc1occc1C(=O)NCc1ccccn1	M1 ag 2.2 (no result: S1P1 ag-PAM) | M1 agonist conf inactive | M4 ag counter inactive
Cc1cc2ccccc2n1CCNC(=O)c1ccc(S(=O)(=O)N2CCOCC2)cc1	M1 ag 8.91 | M1 agonist conf inactive | M4 ag counter inactive
Cc1nc2ccccc2c2oc(C(=O)N3CCN(C4CCCCC4)CC3)cc12	M1 antag -3.2, M1 ag 2.4 | M1 agonist conf inconclusive | M4 ag counter inactive
Cc1ccc(S(=O)(=O)N2CCN(S(=O)(=O)c3ccc(C)cc3)C3OCCOC32)cc1 (stereo not drawn)	none
O=C(NCCCN1CCCC1=O)c1ccc(Cl)c(NS(=O)(=O)c2ccc(F)cc2)c1	none
Cn1cc(SCC(=O)NCc2ccc3c(c2)OCO3)c2ccccc21	none
Cc1ccc(NC(=O)Nc2cccs2)cc1	none (no result: S1P1 ag-PAM, Jurkat viability, JNK3 blocker, S1P3 agonist)
